Activity calls are given as the source filed them. The calls are words filed in the database; no cut-off is given here.
Columns and labels:
[1] = Growth inhibition of VHL-null human RCC4 cells after 4 days by XTT assay; assay type: functional; details: RCC4, 96 h
In short: (§1)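 XTT read-out: 5000 cells/well plated, vehicle or drug added next day, 4-day exposure. Then phenol red-free medium with 0.3 mg/mL XTT, 20% FCS and 2.65 μg/mL N-methyldibenzopyrazine methyl sulfate, 1-2 h at 37 °C, absorbance at 450 nm. GI50 by linear interpolation; single determinations in triplicate. Ratio is the intraexperiment RCC4-VHL GI50 / RCC4 GI50.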

[2] = Ratio of IC50 for human RCC4-VHL cells to IC50 for VHL-null human RCC4 cells; assay type: functional; in short: as §1
RCC4 = assay: Induction of autophagy in VHL-null human RCC4 cells assessed as intracytoplasmic vacuoles at 5 uM after 24 h

| SMILES | GI50 [1] | RatioGI50 [2] | Activity (RCC4) |
| --- | --- | --- | --- |
| Cc1cccc(Nc2nc(-c3ccncc3C#CCO)cs2)c1 | 0.24 µM | 11.9 | Active |
| Cc1cc(Nc2nc(-c3ccncc3)cs2)ccc1O | 70 µM | 2.3 | – |
| Brc1cccc(Nc2nc(-c3ccncc3)cs2)c1 | 12.4 µM | >3.2 | – |
| Cc1cccc(Nc2nc(-c3ccncc3)c(C(N)=O)s2)c1 | 19.2 µM | >2 | – |
| Cc1cccc(Nc2nc(-c3ccncc3CCCO)cs2)c1 | 6.8 µM | >5.9 | – |
| Fc1ccccc1Nc1nc(-c2ccncc2)cs1 | 14.3 µM | >2.8 | – |
| Oc1ccc(Nc2nc(-c3ccccn3)cs2)cc1 | 36 µM | 0.7 | – |
| Cc1cccc(Nc2nc(-c3ccncc3Cl)cs2)c1 | 2.9 µM | >13.8 | Active |
| COCC#Cc1cnccc1-c1csc(Nc2cccc(C)c2)n1 | 0.62 µM | 45 | Active |
| C#Cc1cc(-c2csc(Nc3cccc(C)c3)n2)ccn1 | 17.8 µM | >2.2 | – |
| Clc1ccc(Nc2nc(-c3ccncc3)cs2)cc1Cl | 13.5 µM | >3 | – |
| Cc1cccc(Nc2nc(-c3ccnc(F)c3)cs2)c1 | 4.5 µM | >8.9 | – |
| CCc1cnccc1-c1csc(Nc2cccc(C)c2)n1 | 6.2 µM | 2.8 | – |
| Fc1ccc(Nc2nc(-c3ccncc3)cs2)cc1 | 6 µM | >7 | – |
| COc1ccc(Nc2nc(-c3ccncc3)cs2)cc1OC | 24 µM | 1.9 | – |
| COc1cccc(Nc2nc(-c3ccncc3)cs2)c1 | 3 µM | 17 | – |
| c1cc(-c2csc(Nc3ccc4c(c3)CCC4)n2)ccn1 | 2 µM | 10 | Active |
| CCN(CC)Cc1sc(Nc2cccc(C)c2)nc1-c1ccncc1 | 13 µM | 1.4 | – |
| Cc1cccc(Nc2nc(-c3ccncc3)c(CN(C)C)s2)c1 | 16 µM | 2.3 | – |
| Cc1cccc(Nc2nc(-c3cc(Cl)nc(Cl)c3)cs2)c1 | 15 µM | 2.3 | – |
| Oc1ccc(Nc2nc(-c3ccncc3)cs2)cc1 | 5.3 µM | 8 | – |
| Cc1ccc(Nc2nc(-c3ccncc3)cs2)cc1C | 6.5 µM | 6.4 | – |
| Cc1cccc(Nc2nc(-c3ccncc3Br)cs2)c1 | 3.9 µM | >10 | – |
| CC(=O)c1ccc(-c2cnccc2-c2csc(Nc3cccc(C)c3)n2)cc1 | 3.9 µM | 9 | – |

Source: ChEMBL document CHEMBL1154748, “4-Pyridylanilinothiazoles that selectively target von Hippel-Lindau deficient renal cell carcinoma cells by inducing autophagic cell death” (2010)
